Assay [1] has as its system Leishmania donovani. Nature of the assay: Antimicrobial activity against wild-type Leishmania donovani AG83 promastigote assessed as inhibition of parasite growth after 72 hrs by MTS assay. Format: functional, organism-based. The note with it: AG83, 72 h. The method, boiled down: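 Promastigotes were grown in Schneider's medium pH 6.9 with 10% heat-inactivated FBS at 27 °C, seeded at 1 × 10^5 per well, and exposed to serial concentrations for 72 h at 27 °C. Compounds were in DMSO (≤1% final) or water. MTS:PMS (20:1) was added for 4 h, then OD490 was read.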
In general terms: Tetrazolium assays rely on reduction of a dye to a coloured formazan, in cell work by metabolically active cells.

For assay [2], the system named is Leishmania donovani. Nature of the assay: Antimicrobial activity against SSG-resistant Leishmania donovani 39 promastigote assessed as inhibition of parasite growth after 72 hrs by MTS assay. Format: functional, organism-based. As to conditions: Leishmania donovani, 39, 72 h. The method, boiled down: (§1)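 Promastigotes were grown in Schneider's medium pH 6.9 with 10% heat-inactivated FBS at 27 °C, seeded at 1 × 10^5 per well, and exposed to serial concentrations for 72 h at 27 °C. Compounds were in DMSO (≤1% final) or water. MTS:PMS (20:1) was added for 4 h, then OD490 was read. Survival was % of untreated control; IC50 = concentration halving OD; N = 1−4.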

Assay [3] in a line: Cytotoxicity against mouse Peritoneal macrophages cells after 72 hrs by MTS assay. Type of assay: cell-based. The note with it: Peritoneal macrophage cell. The method, boiled down: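 Primary mouse peritoneal elicited macrophages were seeded at 2 × 10^4 cells per well in DMEM with 10% heat-inactivated FBS. They were exposed to graded doses for 72 h at 37 °C in 5% CO2. Survival was read by MTS/PMS tetrazolium reduction (OD 490 nm) relative to untreated control. The IC50 was the concentration halving OD. Results are mean ± SEM of 1–4 independent experiments.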

The subject of assay [4] is RAW264.7. Nature of the assay: Cytotoxicity against mouse RAW264.7 cells after 72 hrs by MTS assay. Type of assay: cell-based. As to conditions: RAW264.7, 72 h. The method, boiled down:
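RAW 264.7 murine macrophage line was plated at 1 × 10^4 cells per well in supplemented DMEM. Cells received a graded compound series for 72 h at 37 °C, 5% CO2, with a maximum of 1% DMSO. Viability was measured by MTS with PMS coupling at OD 490 nm, as percent of untreated control. The IC50 was the concentration reducing OD by half, given as mean ± SEM, N = 1–4.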

The test system of assay [5] is Leishmania donovani. In words: Antimicrobial activity against pentamidine-resistant Leishmania donovani AG83PentR50 promastigote assessed as inhibition of parasite growth after 72 hrs by MTS assay. Format: functional, organism-based. The note with it: AG83PentR50, 72 h. The method, boiled down: as §1
The subject of assay [6] is Leishmania donovani. In words: Antimicrobial activity against SSG-resistant Leishmania donovani 39 amastigote infected in mouse peritoneal macrophages assessed as inhibition of parasite growth after 72 hrs by Giemsa staining method. Format: functional, organism-based. As to conditions: Leishmania donovani, 39, 72 h. Summed up:
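Mouse peritoneal elicited macrophages were seeded on coverslips at 1 × 10^5 cells per well in DMEM with 10% heat-inactivated FBS and left to attach overnight. They were infected overnight with late-log Ld39 promastigotes (parasite:macrophage 20:1) at 37 °C, 5% CO2, then washed. Compounds were applied for 72 h at 37 °C. Giemsa-stained amastigotes per 100 macrophages gave IC50; N = 1−3.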

Drawing on ChEMBL document CHEMBL2169835, “Flavonoid dimers as novel, potent antileishmanial agents” (J Med Chem, 2012), this text covers IC50 for 31 compounds.

The structures appear in SMILES notation. pIC50: −log10 of the molar value. Bounds are passed on as bounds.

For `COc1cc(-c2cc(=O)c3ccccc3o2)ccc1OCCOCCN(CCOCCOc1ccc(-c2cc(=O)c3ccccc3o2)cc1OC)Cc1ccncc1`, the pIC50 in assay [1] was 6.20; in assay [2] it was 6.16; in assay [3], 5.57.

Turning to `CCc1ccc2oc(-c3ccc(OCCOCCOCCOCCOCCOCCOc4ccc(-c5cc(=O)c6cc(CC)ccc6o5)cc4)cc3)cc(=O)c2c1`, the pIC50 is 5.51 in assay [1], 5.26 in assay [4], 5.48 in assay [5] and 5.60 in assay [2].

Turning to `O=c1cc(-c2ccc(OCCOCCOCCOCCOc3ccc(-c4cc(=O)c5ccc(F)cc5o4)cc3)cc2)oc2cc(F)ccc12`, the pIC50 was 5.59 in assay [1], below 3.70 in assay [4], 5.64 in assay [5] and 5.62 in assay [2].

For the compound `O=C(O)CCC(=O)N(CCOCCOc1ccc(-c2cc(=O)c3ccccc3o2)cc1)CCOCCOc1ccc(-c2cc(=O)c3ccccc3o2)cc1`, the pIC50 is below 4.00 in assay [1], 4.19 in assay [4], 4.57 in assay [5] and below 4.00 in assay [2].

As for `O=c1cc(-c2ccc(OCCOCCOCCOCCOCCOCCOCCOCCOc3ccc(-c4cc(=O)c5ccccc5o4)cc3)cc2)oc2ccccc12`, the pIC50 is 5.30 in assay [1], 5.36 in assay [4], 5.22 in assay [5] and 5.34 in assay [2].

Consider `Cc1ccc2oc(-c3ccc(OCCOCCOCCOCCOCCOCCOc4ccc(-c5cc(=O)c6cc(C)ccc6o5)cc4)cc3)cc(=O)c2c1`, for which the pIC50 is 5.66 in assay [1], below 4.00 in assay [4], below 4.62 in assay [5] and 5.44 in assay [2].

Take `O=c1cc(-c2ccc(OCCOCCNCCOCCOc3ccc(-c4cc(=O)c5ccccc5o4)cc3)cc2)oc2ccccc12`: the pIC50 in assay [1] was 5.48; in assay [4], 5.68; in assay [5], 5.96; in assay [2] it was 5.64.

On to `Cc1ccc2c(=O)cc(-c3ccc(OCCOCCOCCOCCOc4ccc(-c5cc(=O)c6ccc(C)cc6o5)cc4)cc3)oc2c1`, for which the pIC50 is below 4.62 in assay [1], 4.05 in assay [4], below 4.62 in assay [5] and below 4.62 in assay [2].

Turning to `CCc1ccc2oc(-c3ccc(OCCOCCOCCOCCOc4ccc(-c5cc(=O)c6cc(CC)ccc6o5)cc4)cc3)cc(=O)c2c1`, the pIC50 in assay [1] is below 4.62; in assay [4], below 4.00; in assay [5], below 4.62; in assay [2] it was below 4.62.

Consider `Cc1ccc2c(=O)cc(-c3ccc(OCCOCCOCCOCCOCCOCCOc4ccc(-c5cc(=O)c6ccc(C)cc6o5)cc4)cc3)oc2c1`, for which the pIC50 in assay [1] is 5.17; in assay [4] it was 5.28; in assay [5] it was 5.39; in assay [2], 5.28.

For the compound `O=c1cc(-c2ccc(OCCOCCOCCOCCOCCOc3ccc(-c4cc(=O)c5ccc(F)cc5o4)cc3)cc2)oc2cc(F)ccc12`, the pIC50 in assay [1] is 5.39; in assay [4] it was below 4.00; in assay [5] it was 5.43; in assay [2], 5.32.

As for `CCCCCCCCCCCCCCCCOP(=O)([O-])OCC[N+](C)(C)C` [MILTEFOSINE], the pIC50 was 4.70 in assay [4]; 5.03 in assay [5]; 4.76 in assay [2]; 4.12 in assay [3]; 4.80 in assay [6].

With `CC(C)(C)OC(=O)N(CCOCCOc1ccc(-c2cc(=O)c3ccccc3o2)cc1)CCOCCOc1ccc(-c2cc(=O)c3ccccc3o2)cc1`, the pIC50 in assay [1] was 5.49; in assay [4], below 4.00; in assay [5], 5.96; in assay [2], 5.80.

Regarding `O=c1cc(-c2ccc(OCCOCCOCCOCCOc3ccc(-c4cc(=O)c5ccccc5o4)cc3)cc2)oc2ccccc12`, the pIC50 was below 4.62 in assay [1], below 4.00 in assay [4], below 4.62 in assay [5] and below 4.62 in assay [2].

With `Cc1c(-c2ccc(OCCOCCOCCOCCOc3ccc(-c4oc5ccccc5c(=O)c4C)cc3)cc2)oc2ccccc2c1=O`, the pIC50 in assay [1] is 5.16; in assay [4], 5.09; in assay [5] it was below 4.70; in assay [2], below 4.72.

Turning to `O=c1cc(-c2ccc(OCCOCCOCCOCCOCCOc3ccc(-c4cc(=O)c5ccccc5o4)cc3)cc2)oc2ccccc12`, the pIC50 is 5.28 in assay [1], 5.05 in assay [4], 4.98 in assay [5] and 5.11 in assay [2].

In the case of `O=c1cc(-c2ccc(OCCOCCOCCOc3ccc(-c4cc(=O)c5c(O)cc(O)cc5o4)cc3)cc2)oc2cc(O)cc(O)c12`, the pIC50 in assay [1] was 5.25; in assay [4], below 3.70; in assay [5], 5.17; in assay [2], 5.57.

On to `O=c1cc(-c2ccc(OCCOCCOCCOCCOCCOc3ccc(-c4cc(=O)c5c(O)cc(O)cc5o4)cc3)cc2)oc2cc(O)cc(O)c12`, for which the pIC50 was 5.64 in assay [1], below 3.70 in assay [4], 5.59 in assay [5] and 5.74 in assay [2].

For the compound `O=c1cc(-c2ccc(OCCOCCOCCOc3ccc(-c4cc(=O)c5ccccc5o4)cc3)cc2)oc2ccccc12`, the pIC50 is below 4.62 in assay [1], below 4.02 in assay [4], below 4.62 in assay [5] and below 4.62 in assay [2].

Regarding `O=c1cc(-c2ccc(OCCOCCOCCOCCOCCOCCOc3ccc(-c4cc(=O)c5ccccc5o4)cc3)cc2)oc2ccccc12`, the pIC50 was 5.32 in assay [1], 5.15 in assay [4], 5.31 in assay [5] and 5.37 in assay [2].

In the case of `O=c1cc(-c2ccc(OCCOCCOc3ccc(-c4cc(=O)c5ccccc5o4)cc3)cc2)oc2ccccc12`, the pIC50 was below 4.62 in assay [1], below 4.00 in assay [4], below 4.62 in assay [5] and below 4.62 in assay [2].

On to `Cc1ccc2oc(-c3ccc(OCCOCCOCCOCCOc4ccc(-c5cc(=O)c6cc(C)ccc6o5)cc4)cc3)cc(=O)c2c1`, for which the pIC50 is below 4.62 in assay [1], below 4.00 in assay [4], below 4.62 in assay [5] and below 4.62 in assay [2].

In the case of `O=c1cc(-c2ccc(OCCOCCOCCOCCOCCOCCOCCOc3ccc(-c4cc(=O)c5ccccc5o4)cc3)cc2)oc2ccccc12`, the pIC50 in assay [1] was 5.21; in assay [4], 5.32; in assay [5] it was 5.14; in assay [2] it was 4.99.

With `Cc1c(-c2ccc(OCCOCCOCCOCCOCCOc3ccc(-c4oc5ccccc5c(=O)c4C)cc3)cc2)oc2ccccc2c1=O`, the negative logarithm of the IC50 (pIC50) in assay [1] is 5.32; in assay [4] it was 5.51; in assay [5], 5.34; in assay [2], 5.38.

Turning to `O=c1cc(-c2ccc(OCCOCCOCCOCCOCCOCCOc3ccc(-c4cc(=O)c5ccc(F)cc5o4)cc3)cc2)oc2cc(F)ccc12`, the pIC50 in assay [1] was 5.38; in assay [4], 5.11; in assay [5], 5.34; in assay [2] it was 5.38.

Consider `O=c1cc(-c2ccc(OCCOCCOCCOCCOc3ccc(-c4cc(=O)c5c(O)cc(O)cc5o4)cc3)cc2)oc2cc(O)cc(O)c12`, for which the pIC50 was 5.66 in assay [1], below 3.70 in assay [4], 5.51 in assay [5] and 5.72 in assay [2].

`CCc1ccc2oc(-c3ccc(OCCOCCOCCOCCOCCOc4ccc(-c5cc(=O)c6cc(CC)ccc6o5)cc4)cc3)cc(=O)c2c1`: the pIC50 in assay [1] was 5.33; in assay [4], below 3.70; in assay [5], 5.20; in assay [2] it was 5.34.

In the case of `Cc1ccc2c(=O)cc(-c3ccc(OCCOCCOCCOCCOCCOc4ccc(-c5cc(=O)c6ccc(C)cc6o5)cc4)cc3)oc2c1`, the negative-log IC50 (pIC50) in assay [1] was 5.36; in assay [4], below 4.10; in assay [5], 5.42; in assay [2], 5.10.

`Cc1ccc2oc(-c3ccc(OCCOCCOCCOCCOCCOc4ccc(-c5cc(=O)c6cc(C)ccc6o5)cc4)cc3)cc(=O)c2c1`: the pIC50 in assay [1] was below 4.62; in assay [4], below 4.00; in assay [5], below 4.62; in assay [2], 5.37.

For `O=c1cc(-c2ccc(OCCOCCOCCOCCOCCOCCOCCOCCOCCOc3ccc(-c4cc(=O)c5ccccc5o4)cc3)cc2)oc2ccccc12`, the pIC50 in assay [1] was 5.03; in assay [4], 5.09; in assay [5] it was 4.97; in assay [2], 5.07.

Take `O=c1cc(-c2ccc(OCCOCCOCCOCCOCCOCCOCCOCCOCCOCCOCCOCCOCCOc3ccc(-c4cc(=O)c5ccccc5o4)cc3)cc2)oc2ccccc12`: the pIC50 in assay [1] is 5.04; in assay [4] it was 5.08; in assay [5], 5.10; in assay [2], 5.09.

By pIC50 is commonly meant −log10 of the IC50, conventionally taken in molar units.
